Six compounds from ChEMBL document CHEMBL1828528, “Acyclic nucleoside thiophosphonates as potent inhibitors of HIV and HBV replication” (Eur J Med Chem, 2011) can be followed below.

The target of series [1] is Human immunodeficiency virus type 1 reverse transcriptase (Human immunodeficiency virus 1, UniProt Q72547). As to the kind of experiment: Inhibition of wild-type HIV1 subtype B reverse transcriptase assessed as incorporation of [3H]dTTP. In outline:
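Recombinant clade B HIV-1 WT RT p66/p51, co-expressed with protease in E. coli, affinity-purified and active-site titrated. Diphosphate forms assayed on activated calf thymus DNA with [3H]dTTP. Aliquots spotted in duplicate on DE81 discs, washed with ammonium formate pH 8.0 and ethanol, then scintillation counted. IC50 averaged over ≥3 independent experiments.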

In series [2] the test system is Human immunodeficiency virus 1. Briefly: Antiviral activity against HIV1 clade A isolate 4113 infected in human H9 cells assessed as inhibition of viral replication. The series is classed as functional, organism-based. The settings on record: Human immunodeficiency virus 1, clade A isolate 4113, H9. The procedure, abridged:
(§1)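 H9 cells infected with HIV-1 clinical isolates of clades A, B, C, D, A/E, F and G, in the presence of graded compound concentrations. EC50 is the concentration reducing viral replication by 50%.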

Series [3] concerns Human immunodeficiency virus 1. Briefly: Antiviral activity against HIV1 clade B isolate 2056 infected in human H9 cells assessed as inhibition of viral replication. Format: functional, organism-based. The following applies: Human immunodeficiency virus 1, clade B isolate 2056, H9. The procedure, abridged: as §1
Series [4] has as its system Human immunodeficiency virus 1. As to the kind of experiment: Antiviral activity against HIV1 clade D isolate 1649 infected in human H9 cells assessed as inhibition of viral replication. Format: functional, organism-based. The settings on record: Human immunodeficiency virus 1, clade D isolate 1649, H9. In outline:
as §1

Series [5] deals with Human immunodeficiency virus 1. Briefly: Antiviral activity against 125 TCID50 wild type HIV1 LAI infected in human H9 cells assessed as reduction in viral replication measured on day 7 post infection by reverse transcriptase activity. The series is classed as functional, organism-based. The following applies: Human immunodeficiency virus 1, LAI, H9, 168 h. The procedure, abridged: (§2)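 PHA-P-activated PBMC (1.5 × 10^5; donor cells stimulated 3 days with 1 μg/mL PHA-P plus 5 IU/mL IL-2) or H9 cells (5 × 10^5) in RPMI-1640/10% FCS. Cells pre-treated 30 min with graded compound concentrations, then infected with HIV-1 LAI (100 or 125 TCID50). Supernatant RT activity read on day 7. EC50 from quadratic fit of % inhibition; triplicates, PBMC repeated with a second donor.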

The subject of series [6] is Hepatitis B virus. As to the kind of experiment: Antiviral activity against Hepatitis B virus infected in human HuH7 cells assessed as reduction in viral DNA level treated day 3 to day 8 post transfection by real time quantitative PCR analysis. The series is classed as functional, organism-based. The settings on record: Huh-7.
Series [7] is described as follows: Cytotoxicity against human HuH7 cells. The following applies: Huh-7 cells. The series is classed as cell-based.
Another series concerns Vaccinia virus. Briefly: Antiviral activity against Vaccinia virus infected in HEL cells assessed as inhibition of virus-induced cytopathic effect. The series is classed as functional, organism-based. The settings on record: Orthopoxvirus vaccinia. In outline: (§3)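 Confluent HEL cell monolayers inoculated with 100 CCID50 of virus. Compounds added after a 1–2 h adsorption period. Virus-induced cytopathic effect scored microscopically at 3 days post infection as % of untreated controls. EC50 derived from graphical plots.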
In general terms: Cytopathic effects are the visible damage that an infection or toxin causes in cultured cells.

Series [8] concerns Human immunodeficiency virus 1. Briefly: Antiviral activity against HIV1 clade G isolate 3187 infected in human H9 cells assessed as inhibition of viral replication. Format: functional, organism-based. The following applies: Human immunodeficiency virus 1, clade G isolate 3187, H9. In outline:
as §1

The test system of series [9] is Human alphaherpesvirus 1. As to the kind of experiment: Antiviral activity against TK-deficient and ACR-resistant Herpes simplex virus type 1 KOS infected in HEL cells assessed as inhibition of virus-induced cytopathic effect. Format: functional, organism-based. The settings on record: Human alphaherpesvirus 1, KOS. In outline:
as §3

For series [10], the system named is Human alphaherpesvirus 1. Briefly: Antiviral activity against Herpes simplex virus type 1 KOS infected in HEL cells assessed as inhibition of virus-induced cytopathic effect. The series is classed as functional, organism-based. The following applies: Human alphaherpesvirus 1, KOS. The procedure, abridged: as §3
Series [11] concerns Human immunodeficiency virus 1. As to the kind of experiment: Antiviral activity against HIV1 clade F isolate 2338 infected in human H9 cells assessed as inhibition of viral replication. The series is classed as functional, organism-based. The settings on record: Human immunodeficiency virus 1, clade F isolate 2338, H9. The procedure, abridged: as §1
The nature of series [12]: Cytotoxicity against human HepAD38 cells. Format: cell-based.
Series [13] relates to Human immunodeficiency virus 2. As to the kind of experiment: Antiviral activity against 100 TCID50 wild-type Human immunodeficiency virus type 2 ROD infected in C8166 cells assessed as inhibition of syncytia formation after 4 days by microscopic analysis. The series is classed as functional, organism-based. The settings on record: Human immunodeficiency virus 2, ISOLATE ROD, C8166, 96 h.

The subject of series [14] is Human immunodeficiency virus 1. As to the kind of experiment: Antiviral activity against HIV1 clade B isolate 2101 infected in human H9 cells assessed as inhibition of viral replication. The series is classed as functional, organism-based. The settings on record: Human immunodeficiency virus 1, clade B isolate 2101, H9. In outline: as §1
The test system of series [15] is Human immunodeficiency virus 1. As to the kind of experiment: Antiviral activity against HIV1 clade C isolate 2914 infected in human H9 cells assessed as inhibition of viral replication. The following applies: Human immunodeficiency virus 1, clade C isolate 2914, H9. The series is classed as functional, organism-based. The procedure, abridged:
as §1

The test system of another series is CCRF-CEM. Briefly: (§4) Cytotoxicity against human CEM cells. Format: cell-based. The following applies: ccrf-cem. The procedure, abridged:
(§5)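 Mock-infected CEM cells cultured alongside the anti-HIV assay with compound dilutions for 4 days at 37 °C. CC50 is the concentration inhibiting CEM cell proliferation by 50%.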

In series [16] the test system is Human immunodeficiency virus 1. Briefly: Antiviral activity against HIV1 clade C isolate 4110 infected in human H9 cells assessed as inhibition of viral replication. The series is classed as functional, organism-based. The settings on record: Human immunodeficiency virus 1, clade C isolate 4110, H9. The procedure, abridged: as §1
A further series relates to Human alphaherpesvirus 2. As to the kind of experiment: Antiviral activity against Herpes simplex virus type 2 G infected in HEL cells assessed as inhibition of virus-induced cytopathic effect. The series is classed as functional, organism-based. The settings on record: Human alphaherpesvirus 2, strain G. In outline:
as §3

Series [17] is described as follows: Cytotoxicity against […]-activated human PBMC on day 7 by MTT assay. Format: cell-based. The procedure, abridged: (§6)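 Uninfected PHA-P-activated PBMC and H9 cells exposed to graded compound concentrations. Viability by MTT on day 7. CC50 from quadratic fit of % viability against concentration; triplicates.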
For series [18], the system named is Human immunodeficiency virus 1. Briefly: Antiviral activity against 100 TCID50 wild type HIV1 LAI infected in human PBMC assessed as reduction in viral replication measured on day 7 post infection by reverse transcriptase activity. The following applies: Human immunodeficiency virus 1, LAI, 168 h. The series is classed as functional, organism-based. In outline: as §2

The subject of series [19] is Human immunodeficiency virus 1. Briefly: Antiviral activity against 100 TCID50 wild-type Human immunodeficiency virus 1 3B infected in CEM cells assessed as inhibition of syncytia formation after 4 days by microscopic analysis. The series is classed as functional, organism-based. The following applies: CCRF-CEM, 96 h. In outline: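 Human CEM cells (~3 × 10^5 cells/cm3) infected with 100 CCID50/mL HIV-1 IIIB and seeded into wells holding compound dilutions. After 4 days at 37 °C, giant-cell (syncytium) formation was scored microscopically. EC50 is the concentration inhibiting syncytia formation by 50%.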

Series [20] has as its system Human immunodeficiency virus 1. As to the kind of experiment: Antiviral activity against HIV1 clade A/E isolate 2165 infected in human H9 cells assessed as inhibition of viral replication. Format: functional, organism-based. The following applies: Human immunodeficiency virus 1, clade A/E isolate 2165, H9. In outline: as §1
Series [21] deals with Human immunodeficiency virus 1. Briefly: Antiviral activity against 6250 TCID50 wild type HIV1 LAI infected in human H9 cells assessed as reduction in viral replication measured on day 7 post infection by reverse transcriptase activity. Format: functional, organism-based. The settings on record: Human immunodeficiency virus 1, LAI, H9, 168 h. In outline: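 H9 cells in RPMI-1640/10% FCS given graded compound concentrations, then infected with a high inoculum of 6250 TCID50 HIV-1 LAI. Supernatant reverse transcriptase activity measured on day 7 post infection. EC50 taken as the concentration giving 50% reduction of viral replication.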

A short description of series [22]: Cytotoxicity against human HEL cells assessed as alteration in cellular morphology by microscopic analysis. The series is classed as cell-based. The procedure, abridged: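 Uninfected confluent Vero, CrFK, HEL or HeLa cultures incubated with serial compound dilutions (up to 200 μM) for the same period as the antiviral assays. Minimal toxic concentration is the lowest giving microscopically detectable alteration of cell morphology.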

Series [23] deals with Human immunodeficiency virus 1. As to the kind of experiment: Antiviral activity against HIV1 clade B isolate 1722 infected in human H9 cells assessed as inhibition of viral replication. The following applies: Human immunodeficiency virus 1, clade B isolate 1722, H9. The series is classed as functional, organism-based. In outline:
as §1

Series [24] has as its system Hepatitis B virus. Briefly: Antiviral activity against Hepatitis B virus infected in human HepAD38 cells assessed as reduction in viral DNA level after 6 days by real time quantitative PCR analysis. The series is classed as functional, organism-based. The settings on record: HePAD38, 144 h. The procedure, abridged: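 Tetracycline-regulated HepAD38 cells (5 × 10^5) induced after 2–3 days by PBS wash and feeding with medium lacking tetracycline and G418, with or without compound. Medium changed at day 3. Intracellular HBV DNA quantified by TaqMan Q-PCR at day 6 post induction against a full-genome plasmid standard curve, expressed as % of untreated. Actives retested.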

The nature of series [25]: as §4. The series is classed as cell-based, CCRF-CEM. The settings on record: CCRF-CEM (CEM) cells. In outline:
as §5

Series [26] is described as follows: Cytotoxicity against […]-activated human H9 cells on day 7 by MTT assay. Format: cell-based. In outline: as §6
For orientation: Formazan colour is commonly taken as a measure of viable cells.

Usually IC50 stands for the point on the concentration scale where inhibition reaches its midpoint. As for `C[C@H](Cn1cnc2c(N)ncnc21)OCP(=O)(S)OP(=O)(O)OP(=O)(O)O` (stereo not given in full), the IC50 in [1] worked out at 13.9 µM.

A word on the EC50: it is the concentration giving half of the maximal effect. The term CC50 denotes the concentration that lowers cell viability or growth by half. Read a high CC50 as lower toxicity to the cells. On to `Nc1ncnc2c1ncn2CCOCP(=O)(O)O` [ADEFOVIR], for which the EC50 in series [2] was 17.8 µM; in series [3], 1.02 µM; in [4], 0.32 µM; in [5] it was 1.1 µM; in the series with Hepatitis B virus [6], 6 µM; with Vaccinia virus it was more than 200 µM. The concentration for a half-maximal effect (EC50) is 0.22 µM in [8]; 20 µM in the series with Human alphaherpesvirus 1 [9]; 89 µM in the series on Human alphaherpesvirus 1 [10]; 0.19 µM in [11]; 7 µM in [13]; 3.51 µM in series [14]. The EC50 in series [15] is 1.45 µM; in series [16], 2.74 µM; in the series with Human alphaherpesvirus 2, 20 µM; in series [18], 3.2 µM; in series [19], 5.5 µM; in series [20], 0.32 µM. In addition, the EC50 was 7.9 µM in series [21] and 1.85 µM in series [23]. The results for the CC50 (in series [7]; in series [12]; in the series on CCRF-CEM) were more than 150 µM, more than 150 µM and 85 µM, respectively. The same compound came in with a CC50 at 7 day in series [17] of more than 30 µM. Also, the MCC in [22] was more than 200 µM.

As to `Nc1ncnc2c1ncn2CCOCP(=O)(S)OP(=O)(O)OP(=O)(O)O` (stereo not given), the IC50 in series [1] came to 6.8 µM.

As for `C[C@H](Cn1cnc2c(N)ncnc21)OCP(=O)(O)O` [TENOFOVIR ANHYDROUS], the EC50 was 5.61 µM in series [2]; 1.25 µM in [3]; 0.1 µM in series [4]; 0.23 µM in [5]; more than 200 µM with Vaccinia virus; 0.15 µM in series [8]. The EC50 is more than 200 µM in the series on Human alphaherpesvirus 1 [9]; more than 200 µM with Human alphaherpesvirus 1 [10]; 0.04 µM in [11]; 2.3 µM in the series on Hepatitis B virus [24]; 7.1 µM in [13]; 0.24 µM in series [14]. Besides, the half-maximal effective concentration (EC50) was 0.34 µM in series [15]; 0.83 µM in series [16]; more than 200 µM with Human alphaherpesvirus 2; 3.4 µM in [18]; 4.1 µM in series [19]; 0.51 µM in [20]. Also, the results for the EC50 in [21] and in series [23] were 8.3 µM and 0.69 µM, respectively. Moreover, the CC50 in series [7] was more than 150 µM; in series [12] it was more than 150 µM; in [25], more than 250 µM. The CC50 at 7 day in [26] and in [17] was more than 100 µM each time. For the same compound, the MCC in [22] was more than 200 µM.

Regarding `Nc1ncnc2c1ncn2CCOCP(=O)(O)OP(=O)(O)OP(=O)(O)O`, in series [1], the IC50 stood at 7 µM.

Consider `C[C@H](Cn1cnc2c(N)ncnc21)OCP(=O)(O)OP(=O)(O)OP(=O)(O)O`, for which the IC50 in series [1] amounted to 11.3 µM.
